Measured values gathered from unrelated publications.
Protocols differ between the studies behind these lines.
Target: Tyrosine-protein kinase Lck (LCK, Homo sapiens, UniProt P06239)

effect on | method | tested at | remaining binding | SMILES
binding | competition with immobilised ligand | 5 µM | 93% | COc1ncc2cc3ccccc3nc2c1C#N
binding |  | 1 µM | 94% | COc1ccnn2ncc(-c3ccnc(N(C)C)n3)c12
cell-free assay | competition with immobilised ligand | 1 µM | 100% | CCCOc1ccc([C@H]2[C@H](C(=O)O)[C@@H](c3ccc4c(c3)OCO4)CN2CC(=O)Nc2c(CC)cccc2CC)cc1
binding | competition with immobilised ligand | 10 µM | 6.6% | c1cncc(-c2cccc(Nc3nccc(NC4CCCCC4)n3)c2)c1
binding | competition with immobilised ligand | 0.1 µM | 94% | C[C@@H](c1ccc(-n2cnc3c(N)ncnc32)cc1)N1CCc2nn(C)c(Cc3ccccc3)c2C1=O
binding | competition with immobilised ligand | 1 µM | 2.7% | Cc1cnc(Nc2ccc(C(=O)N3CCC(N4CCCC4)CC3)cc2)nc1-c1cc2ccccc2s1
cell-free assay | competition with immobilised ligand | 0.1 µM | 87% | CNC(=O)c1ccc(Nc2ncc(C(F)(F)F)c(NCc3nccnc3N(C)S(C)(=O)=O)n2)cc1
binding | competition with immobilised ligand | 1 µM | 32% | O=C(c1ccc(Nc2ncc(Cl)c(-c3ccc(Cl)s3)n2)cc1)N1CCC(N2CCCC2)CC1
binding | competition with immobilised ligand | 1 µM | 100% | Nc1ncc2c(n1)-c1c([nH]c3ccc(C#CC4CC4)cc13)CCCC2
binding |  | 1 µM | 89% | CN(CCCC(F)(F)F)c1nccc(-c2cnn3ncccc23)n1
binding | competition with immobilised ligand | 1 µM | 100% | COc1cnc(Nc2cccc(S(N)(=O)=O)c2)nc1N1CCN(c2ccccc2)C(=O)C1
cell-free assay | competition with immobilised ligand | 1 µM | 100% | N#Cc1ccc(Nc2ccc3[nH]c(=O)[nH]c3c2)c(Cl)c1
binding | competition with immobilised ligand | 1 µM | 76% | O=C(NCCCN1CCOCC1)c1ccc(Nc2nccc(-c3cc4ccccc4s3)n2)cc1
binding | competition with immobilised ligand | 1 µM | 100% | O=C(NCC1CCOCC1)c1n[nH]cc1NC(=O)c1c(F)cccc1F
binding |  | 1 µM | 98% | C[C@H]1CCN(c2nccc(-c3cnn4ncccc34)n2)C1
cell-free assay | competition with immobilised ligand | 1 µM | 100% | CNCc1ccccc1-c1csc([C@H](C)Nc2nc(C)nc3cc(OC)c(OC)cc23)c1
